# Rows were chosen to be rich in hits. Some 1.3% of all compounds tested hit in one or more screens of this group.
# CHT inh: human CHT choline transport inhibition; Q9GZV3; CHT-expressing cells, membrane potential dye, choline response; hits give low values; B-score at 10 µM; hit rate 0.86% among 310,000; AID 488975;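 active means B-score over 3 SD under the library average, and starting fluorescence ratio not unusually high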;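 further: choline stimulus applied at its EC90 after an EC20 pre-addition; B-score computed on integrated fluorescence ratio after choline addition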
# proCasp3 act: activators of human procaspase-3; P42574; recombinant procaspase-3 D3A, Ac-DEVD-pNA absorbance 405 nm; activation, % at 8.5 µM; hit rate 0.11% among 330,000; AID 463141;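 active means activation above the mean of all tested compounds plus 3 SD, cut at about 21% in these data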;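 further: 0% = DMSO alone and 100% = DMSO wells spiked with extra 5 µM PC-3 D3A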
# Target sequence (P42574 whole entry D9A/D28A/D175A): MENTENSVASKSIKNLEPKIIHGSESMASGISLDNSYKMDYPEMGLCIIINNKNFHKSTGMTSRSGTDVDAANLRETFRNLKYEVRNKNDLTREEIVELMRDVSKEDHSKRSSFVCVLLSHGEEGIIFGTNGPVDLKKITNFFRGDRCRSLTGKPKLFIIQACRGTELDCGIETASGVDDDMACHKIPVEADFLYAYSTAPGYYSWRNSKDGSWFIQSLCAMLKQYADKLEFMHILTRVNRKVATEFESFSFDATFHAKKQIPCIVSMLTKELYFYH
#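 material = Procaspase-3 D3A mutant | probe or stimulus = Ac-DEVD-pNA | compound = single dose, 8.5 µM nominal compound, 0.8% DMSO | timing = 1 h preincubation, 2 h reaction | measured by = 405 nm absorbance of p-nitroaniline, reads at 0 and 120 min | benchmarks = DMSO-only low control, 5 µM PC-3 D3A high control | repeats = singlicate, each compound tested once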
# CHT PAM: allosterically activates the human high affinity choline transporter; hit rate 0.49% among 310,000; B-score at 10 µM; CHT-expressing cells, membrane potential dye, choline EC20; hits give high values; LV-AA mutant CHT in HEK293 cells; Q9GZV3; AID 488977;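 active means initial fluorescence not abnormally high and integrated response B-score, plate-corrected, over 3 SD above library mean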
# procasp7 counter: counter-screen: procaspase-7 (human) activation; P55210; recombinant procaspase-7, Ac-DEVD-pNA absorbance 405 nm; D23A/D198A/D206A triple mutant, cannot self-cleave; scale: DMSO 0, 5 µM enzyme 100; activation, % at 8.5 µM; hit rate 0.093% among 330,000;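 active means percent activation above the screen-wide mean plus 3 SD, cut at about 25% in these data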
# Target sequence (P55210 whole entry D23A/D198A/D206A): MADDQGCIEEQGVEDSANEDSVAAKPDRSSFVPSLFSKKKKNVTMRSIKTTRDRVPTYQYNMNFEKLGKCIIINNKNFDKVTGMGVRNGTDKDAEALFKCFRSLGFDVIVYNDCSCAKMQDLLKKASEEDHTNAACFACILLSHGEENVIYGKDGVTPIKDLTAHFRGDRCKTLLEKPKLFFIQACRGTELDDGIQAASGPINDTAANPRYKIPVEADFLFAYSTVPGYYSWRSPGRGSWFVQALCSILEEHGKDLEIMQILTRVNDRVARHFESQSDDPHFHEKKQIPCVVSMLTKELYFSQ
#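 System: Uncleavable procaspase-7 mutant enzyme; Amount: 2 µM procaspase-7 mutant as dispensed; Schedule: 1 h compound preincubation, 2 h substrate cleavage, 25 °C; Measured by: 405 nm absorbance of p-nitroaniline; Evaluation: percent activation from buffer-corrected 0–120 min absorbance change; Control set: low DMSO alone, high DMSO plus 5 µM PC-7.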
# CHT act confirm: confirmation of human choline transporter (CHT) activators; shares compounds with CHT PAM; CHT-expressing cells, membrane potential dye fluorescence (FDSS); % of choline EC20–EC90 response window; HEK293 expressing CHT LV-AA mutant; choline added at its EC20; activation, % at 10 µM; hit rate 91% among 2,500;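 active means primary screen active, with duplicate mean activation above negative control mean plus 3 SD, cut at about 11% in these data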
# HEK293 MP dye: activity in parental HEK293 cells lacking CHT | shares compounds with CHT PAM | membrane potential dye fluorescence (FDSS); measured after EC20 choline addition | ratio readout change at 10 µM, hits read low | hit rate 62% among 2,500 | AID 623908;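 active means duplicate-averaged ratio beyond 3 SD from buffer wells, up or down, though filed actives are nearly all decreases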
# * hit, by the source's call; i = inactive; nt = no result given.
SMILES,CHT inh,proCasp3 act,CHT PAM,procasp7 counter,CHT act confirm,HEK293 MP dye
CCOC(=O)C1(CCc2ccccc2)CCN(Cc2ccn[nH]2)CC1,i,2,i,15,nt,nt
COc1ccc(-c2nc3cccc(C)n3c2NCc2ccco2)cc1OC,i,6,7.6*,-5,36*,-42*
CN(C)c1cc[n+](CC(=O)Nc2ccc([N+](=O)[O-])cc2Cl)cc1,i,1,6.5*,8,5,-33*
CCC(C)Nc1nc(CN2CCOCC2)nc2sc3c(c12)CCC3 (stereo not given),i,3,8.4*,7,14*,i
CC(=O)N1CCC(=NNc2ccnc3cc(Cl)ccc23)CC1,i,-25,i,-13,41*,-24*
O=[N+]([O-])c1cc(Br)c(Nc2ccccc2)c([N+](=O)[O-])c1,i,-1,i,-1,nt,nt
COc1cc2c(cc1NC(=O)COCC(=O)O)oc1ccccc12,i,nt,i,nt,46*,-45*
O=C1N(Cc2cccc(Cl)c2)C[C@@H]2C[C@@H](c3ccsc3)N3CCC[C@@]123,i,-1,i,-9,28*,i
CC(C(=O)OCC(=O)c1cccc([N+](=O)[O-])c1)N1C(=O)C2C3C=CC(C3)C2C1=O (stereo not given),i,7,i,6,nt,nt
Cc1cccc(Oc2nc(CN3CCOCC3)nc3sc4c(c23)CCCC4)c1,i,-1,i,-2,35*,i
O=C(NCCO)c1ccc2c3n(nc2c1)-c1ccc(Cl)cc1CO3,i,-6,8.6*,-5,20*,-23*
CC1CCC(NC(=O)C2CCN(c3c4c(nc5ncnn35)CCC4)CC2)CC1 (stereo not given),i,3,i,9,nt,nt
O=C(N/N=C/c1cccnc1)c1ccc([N+](=O)[O-])cc1Cl,i,8,i,3,nt,nt
CCC(CC)COC(=O)C(C#N)c1nc2ccccc2nc1N1CCN(CC)CC1 (stereo not given),i,-9,i,-3,32*,-37*
COc1cc(CC(=O)OCC(=O)Nc2ccc(N(C)C)cc2)cc(OC)c1OC,nt,5,nt,18,nt,nt
CCCn1c(N)c(N(CCOC)C(=O)c2cc3ccccc3cc2OC)c(=O)[nH]c1=O,nt,0,nt,-5,nt,nt
COc1ccc(N2C(=O)NC(NS(=O)(=O)c3ccc(NC(C)=O)cc3)(C(F)(F)F)C2=O)cc1 (stereo not given),i,2,i,5,nt,nt
CCOC(=O)N1CCN(C(=O)c2ccc(N(Cc3ccc(Cl)cc3)S(C)(=O)=O)cc2)CC1,i,3,8.8*,0,2,i
Cc1cccc(NC(=O)C2=C(O)c3ccccc3N(C)S2(=O)=O)c1,i,6,i,-3,-2,-28*
O=[N+]([O-])c1cccc(S(=O)(=O)NCc2ccncc2)c1,i,3,i,11,nt,nt
CCOc1ccccc1/C=N/NC(=O)c1nnn(-c2nonc2N)c1CN1CCC(C)CC1,i,7,i,-18,nt,nt
O=[N+]([O-])c1ccc(S(=O)(=O)N2CCC3(CC2)OCCN3S(=O)(=O)c2cccs2)cc1,i,-2,i,0,nt,nt
C[C@@H]1CN([C@@H](C)CO)C(=O)Cc2cc(NC(=O)Nc3ccc4c(c3)OCO4)ccc2O[C@@H]1CN(C)C(=O)NC1CCCCC1,nt,2,nt,-6,nt,nt
Cc1cc(N2CCCN(C)CC2)nc2cc(Cl)ccc12,i,0,i,3,35*,-50*
N#Cc1ccccc1Sc1ccccc1C(=O)NCC(c1ccco1)N1CCCCC1 (stereo not given),nt,7,nt,8,nt,nt
SMILES,CHT inh,proCasp3 act,CHT PAM,procasp7 counter,CHT act confirm,HEK293 MP dye
CC(C)(C)OC(=O)NCC1CCC(C(=O)NC[C@H](CC(=O)O)c2ccc(Cl)cc2)CC1 (stereo not given in full),i,3,i,8,nt,nt
CN(CCC(=O)Nc1ccc(Cl)cc1)Cc1ccccc1,i,8,i,-5,nt,nt
CCCn1c(-c2cccs2)nc2nc3ccccc3nc21,i,1,i,2,nt,nt
C/C(=N\NC(=O)c1nnn(-c2nonc2N)c1CN1CCC(C)CC1)c1cccc(Br)c1,i,1,i,-3,16*,i
Cc1cc(NCCN2CCOCC2)c2ccc3ccccc3c2n1,i,-8,6.8*,5,39*,-41*
COCCCNC(=O)/C(C#N)=C/c1c(N2CCN(C)CC2)nc2ccccn2c1=O,i,-2,i,-3,48*,-42*
CCCNC(=S)N1CCC(C(=O)c2ccc(OC)cc2)CC1,i,0,6.7*,10,-20,i
CC1(C)Cc2c(sc3c2C2=NCCN2C=N3)CS1,i,0,9.5*,9,34*,-62*
C[n+]1ccc(/C=C/c2ccccc2O)c2ccccc21,i,-2,i,-9,30*,-39*
CCOC(=O)[C@H]1[C@H]2COc3ccc(Br)cc3[C@@H]2N2C(=O)N(c3ccccc3)C(=O)[C@@]12C,nt,-1,nt,9,nt,nt
Cc1c(CCOC(=O)c2cc([N+](=O)[O-])cc([N+](=O)[O-])c2)sc[n+]1CCCCS(=O)(=O)[O-],i,-8,i,2,12*,-21*
COc1ccccc1OCCNC(=O)CN1C(=O)NC2(CCCCC2)C1=O,nt,7,nt,5,nt,nt
CC(OC(=O)c1ccc(Cl)c([N+](=O)[O-])c1)C(=O)N1CCN(Cc2ccccc2)CC1 (stereo not given),nt,6,nt,1,nt,nt
O=C1N(Cc2cccc(Cl)c2)C[C@@H]2C[C@@H](c3ccccn3)N3CCC[C@@]123,i,-2,i,11,nt,nt
c1ccc(-c2cc(NCCN3CCCCC3)c3ccccc3n2)cc1,i,-1,i,-5,nt,nt
CS(=O)(=O)c1ccc(C(=O)CN2C(=O)NC3(CCCc4ccccc43)C2=O)cc1 (stereo not given),nt,2,nt,4,nt,nt
COc1ccc(-c2cc(C(=O)NNC(=O)c3csc(N4CCOCC4)n3)c3ccccc3n2)cc1OC,i,7,7.3*,0,11*,i
CCn1cc(S(=O)(=O)c2ccc(OC)cc2)c(=O)c2cc(F)c(N3CCN(C)CC3)cc21,i,6,i,3,59*,-48*
CC(C)(C)NCCOCCOc1ccccc1-c1ccccc1,i,-7,i,-7,nt,nt

# High-throughput results: PubChem BioAssay, several laboratories
